# Screening data deposited in PubChem by The Scripps Research Institute Molecular Screening Center.
# The list is not random: actives were taken first. Their share in the collection is about 2.5%.
# TCR-CD3 inh = human TCR-CD3 binding inhibition; TAMRA-labeled TCR probe fluorescence, biochemical; inhibition, % at 9.4 µM; 360,000 tested, 0.37% active; in the data active means inhibition above about 19%;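 further: recombinant mutant TCR 2C K166C tagged with TAMRA read by polarization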
# HTRA1 inhibitor = blocks human HTRA1 serine peptidase; AID 504803; recombinant HTRA1, FP-rhodamine activity-based probe, fluorescence polarization; Q92743; 340,000 tested, 0.5% active; inhibition, % at 5.96 µM; in the data active means inhibition above about 36%
# SIAE inh = human SIAE inhibition, primary screen | SIAE FP-Rh probe binding, fluorescence polarization | inhibition, % at 9.66 µM | 370,000 tested, 0.69% active | AID 1053197;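 active means inhibition above a cutoff: mean of compounds within the control limits plus 3 SD of those, cut at about 17% in these data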
# Target sequence (Q9HAT2 whole entry, looked up): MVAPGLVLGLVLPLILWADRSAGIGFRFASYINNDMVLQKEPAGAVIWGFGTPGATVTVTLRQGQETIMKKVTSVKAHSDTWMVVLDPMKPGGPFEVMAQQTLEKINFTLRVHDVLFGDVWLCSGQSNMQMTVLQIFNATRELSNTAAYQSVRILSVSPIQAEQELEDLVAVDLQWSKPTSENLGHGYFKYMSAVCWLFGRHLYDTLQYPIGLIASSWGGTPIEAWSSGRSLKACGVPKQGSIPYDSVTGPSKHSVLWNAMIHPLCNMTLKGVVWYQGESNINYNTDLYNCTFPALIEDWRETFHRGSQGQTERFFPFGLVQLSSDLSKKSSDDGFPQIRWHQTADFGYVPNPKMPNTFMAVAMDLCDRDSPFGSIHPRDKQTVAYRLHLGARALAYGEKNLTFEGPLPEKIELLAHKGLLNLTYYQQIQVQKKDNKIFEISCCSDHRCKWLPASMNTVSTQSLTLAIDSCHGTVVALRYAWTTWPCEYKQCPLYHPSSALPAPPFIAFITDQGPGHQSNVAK
# rCAG binder = binds r(CAG) RNA repeats | r(CAG) RNA repeat, TO-PRO-1 dye displacement fluorescence | 370,000 tested, 1.3% active | AID 651821 | inhibition, % at 3 µM;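 active means inhibition above the plate cutoff, the mean of all test compounds on that plate plus 3 SD, cut at about 35% in these data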;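 further: higher means more dye released from RNA so lower well fluorescence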
# mABHD4 FP = inhibits mouse alpha/beta hydrolase domain 4; inhibition, % at 8.92 µM; 370,000 tested, 0.54% active; purified mABHD4, FP-Rh probe fluorescence polarization; AID 720543; Q8VD66;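 active means inhibition exceeding the mean over every tested compound plus 3 SD, cut at about 30% in these data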
#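 Assay system: mABHD4 protein; medium: HEPES pH 7.0, NaCl, Pluronic buffer; dosing: 8.92 µM, single dose; schedule: 45 min + 60 min at 25 °C; signal: FP readout, ex 525 nm / em 598 nm; read-out: normalized percent inhibition of probe labeling; repeats: single replicate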
# rCAG bind conf = r(CAG) RNA repeat binding, confirmation | shares compounds with rCAG binder | TO-PRO-1 dye displacement fluorescence | inhibition, % at 3 µM | 4,300 tested, 70% active | AID 652065;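 active means inhibition above a per-plate cutoff, the mean inhibition of sample wells plus 3 SD, cut at about 35% in these data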;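 further: loss of TO-PRO-1 fluorescence as compound displaces dye from 1x1 AA loop RNA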
# DNA CAG counter = counter-screen for rCAG RNA binders: DNA CAG dye complex inhibitors | shares compounds with rCAG binder | d(CAG) DNA oligo TO-PRO-1 dye displacement, fluorescence | inhibition, % at 3 µM | 4,300 tested, 94% active;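 active means inhibition above its plate's cutoff, the mean test-well inhibition plus 3 SD, cut at about 4.8% in these data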;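 further: hits displace the dye from DNA and so lower well fluorescence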
# A number is an active result; - = inactive; . = no result given.
SMILES,TCR-CD3 inh,HTRA1 inhibitor,SIAE inh,rCAG binder,mABHD4 FP,rCAG bind conf,DNA CAG counter
CCc1ccc(NC(=O)/C(C#N)=C/c2cn(CC(=O)O)c3ccccc23)cc1,-,-,-,36.2,-,-,5.9
O=C(O)[C@H]1CCCN1C(=O)c1ccccc1N1C(=O)[C@@H]2Cc3c([nH]c4ccccc34)C(c3cccc(Cl)c3)N2C1=O (stereo partly specified),-,-,-,39,-,65,22
O=C(O)c1ccc(Cl)c(S(=O)(=O)N2CCC(Cc3ccccc3)CC2)c1,-,-,-,62,-,45,13
O=C(CSC(=S)N1CCCCC1)Nc1ncc2c(n1)CCCC2=O,-,-,-,-,-,.,.
Cc1nc(N2C(=O)C(=O)/C(=C(/O)c3ccccc3)C2c2ccco2)sc1C (stereo unspecified),-,-,-,-,-,.,.
CCCOc1ccc(C(=O)Nc2ccc(S(=O)(=O)Nc3onc(C)c3C)cc2)cc1,-,-,-,49,-,-,5.2
Nc1[nH]c(C(=O)c2ccc(Cl)cc2)c(-c2ccc(Br)cc2)c1C(=O)NCCc1c[nH]c2ccccc12,-,.,-,-,-,.,.
S=C(NCCc1ccccc1)NCC(c1ccco1)N1CCCCC1 (stereo unspecified),-,-,-,-,-,.,.
O=C(O)/C(=C\c1ccc(Cl)cc1)c1ccc(S(=O)(=O)N2CCCC2)s1,-,-,-,-,-,.,.
CCOc1ccc(NC(=O)/C(C#N)=C/c2cn(CC(=O)O)c3ccccc23)cc1,-,-,-,55.7,-,49.7,14.9
CCOc1ccc(-c2cccc(NS(=O)(=O)c3cc([N+](=O)[O-])ccc3C)c2)nn1,-,-,-,38,-,43,13
COc1ccccc1/C=C1/SC(=S)N(CCC(=O)Nc2cccnc2)C1=O,-,-,-,-,-,.,.
Fc1ccccc1-c1n[nH]c(=S)n1N=Cc1ccc(OCc2ccccc2)cc1,.,.,-,70.3,-,58.0,19.5
CCCN(CCC)Cc1c(C(=O)N/N=C/c2ccoc2)nnn1-c1nonc1N,-,-,-,-,-,.,.
O=C(N/C(=C/C=C/c1ccccc1)C(=O)N1CCCCC1)c1ccc([N+](=O)[O-])cc1,-,-,-,-,-,.,.
COc1ccc(NC(=S)N(Cc2ccc(Cl)cc2)Cc2ccc(C(=O)O)cc2)cc1Cl,-,-,-,59,-,60,21
O=C(NCCCc1ccccc1)c1ccc(CS(=O)Cc2ccccc2Cl)o1 (stereo unspecified),-,-,-,-,-,.,.
CCCCn1c(N)c(N(CCC(C)C)C(=O)C2=COCCO2)c(=O)[nH]c1=O,-,-,-,-,-,.,.
COc1ccc(C=Nn2c(-c3n[nH]c4c3CCC4)n[nH]c2=S)cc1OCc1ccccc1,.,.,-,48.7,-,45.1,17.4
N#C/C(=C\c1ccccc1OCc1ccc(C(=O)O)cc1)c1ccccc1,-,-,-,34.9,-,-,5.3
COC(=O)c1sc(N2C(=O)C(=O)/C(=C(/O)c3ccccc3)C2c2ccco2)nc1C (stereo unspecified),-,-,-,37.5,-,-,6.3
O=C1c2ccccc2-c2n[nH]c(=O)c3ccc(N4CCCCC4)c1c23,-,-,-,37.2,-,-,6.8
COc1cc(C)c(/C=C/C(C)=C/C=C/C(C)=C/C(=O)O)c(C)c1C,-,-,-,47,-,54,17
CCCCNC(=S)NNC(=O)c1cc(-c2cccnc2)nc2ccccc12,-,-,-,43.4,-,-,7.7
Cc1cc(C)nc(NS(=O)(=O)c2ccc(NC(=O)CN3C(=O)S/C(=C\c4ccccc4)C3=O)cc2)n1,-,-,-,60,-,69,30
SMILES,TCR-CD3 inh,HTRA1 inhibitor,SIAE inh,rCAG binder,mABHD4 FP,rCAG bind conf,DNA CAG counter
CCOC(=O)NC(=O)/C(C#N)=C\Nc1ccc(Cl)cc1Cl,-,-,-,-,-,.,.
CC(=O)c1cc(CN2CCC(n3nccc3NC(=O)c3ccccc3C)CC2)cs1,-,-,-,-,-,.,.
COc1ccc(N(CC(=O)Nc2cc(C)ccc2C)S(=O)(=O)c2c(C)[nH]c(=O)[nH]c2=O)cc1,-,-,-,-,-,.,.
COc1ccccc1OCCNC(=O)c1cccc(S(=O)(=O)N2CC(C)OC(C)C2)c1 (stereo unspecified),-,-,-,-,-,.,.
COc1cc(NC(=O)CN(c2cc(C)cc(C)c2)S(=O)(=O)c2c(C)[nH]c(=O)[nH]c2=O)cc(OC)c1,-,-,-,-,-,.,.
CCNC(=S)NNC(=O)c1cc(-c2cccc(C)c2)nc2ccccc12,-,-,-,43.2,-,39.9,11.8
COc1ccc(C(=O)Nc2cccc(-c3nc4ncccc4o3)c2C)cc1OC,-,-,-,-,-,.,.
COc1ccc(/C(C)=N/Nc2ccc(F)cc2F)c(O)c1,-,-,-,-,-,.,.
Cc1ccc(NC(=O)Nc2nc(-c3ccc(C)s3)cs2)cc1,-,-,-,52.4,-,-,21.5
CN[C@H]1C[C@H]2c3[nH]c4cccc(-c5cccc(F)c5)c4c3CCN2C(=O)[C@H]1[C@H](C)O,.,.,-,-,-,.,.
CC(=O)c1ccc(N2CCN(C(=O)C3CCCN(S(=O)(=O)c4cnc[nH]4)C3)CC2)cc1 (stereo unspecified),-,-,-,-,-,.,.
O=C(Cc1ccccc1)NNC(=S)Nc1ccccc1,-,.,-,-,-,.,.
Cc1ccc(-c2nc(-c3ccc(Cl)cc3)sc2CC(=O)O)c(C)c1,-,-,-,44.9,-,-,8.7
CCOc1ccc(-c2ccc(NS(=O)(=O)c3cc([N+](=O)[O-])c(C)c([N+](=O)[O-])c3)cc2)nn1,-,-,-,68,-,44,14
O=C(O)c1ccc(Cl)c(S(=O)(=O)Nc2ccc(OCc3ccccc3)cc2)c1,-,-,-,-,-,.,.
CS(=O)(=O)c1sc2nc(-c3cccs3)cc(-c3ccccc3)c2c1N,-,-,-,65.0,-,70.3,35.9
O=C(CCNC(=O)c1ccccc1)Nc1ccc(S(=O)(=O)Nc2ncccn2)cc1,-,-,-,-,-,.,.
Cc1cc(C)cc(NC(=S)N(Cc2ccc(Br)cc2)Cc2ccc(C(=O)O)cc2)c1,-,-,-,65,-,68,27
CCSCCc1nnc(NC(=O)Nc2cccc(C(F)(F)F)c2)s1,-,-,-,38.0,-,-,19.5
COc1ccc(C2(C(=O)Nc3ccc(S(=O)(=O)Nc4nc(C)cc(C)n4)cc3)CCCC2)cc1OC,-,-,-,-,-,.,.
COc1cccc(CN2CCN(Cc3ccc(C)o3)CC2CCO)c1 (stereo unspecified),-,-,-,-,-,.,.
Cc1ccc2nc(-c3cccc(N)c3)[nH]c2c1,-,-,-,-,-,.,.
COc1cccc(C2C(C(=O)c3cc4ccccc4o3)=C(O)C(=O)N2c2cc(C)on2)c1 (stereo unspecified),-,-,-,48.1,-,52.4,18.1
